{"source": "ChEMBL document CHEMBL3046951", "about": "“Volatile constituents from the leaves of Callicarpa japonica Thunb. and their antibacterial activities” (2004)", "assay_type_in_all_cases": "functional", "key": {"Vibrio parahaemolyticus [1]": {"test_system": "Vibrio parahaemolyticus", "experiment": "Antimicrobial activity against Vibrio parahaemolyticus ATCC 33844 assessed as growth inhibition rate at 1.2 mg/l after 72 hr by spectrophotometry", "details": "ATCC 33844, 72 h, read-out: GI", "in_short": "(§1)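 Authentic volatiles (>95% purity; 2,4-heptadienal 90%) tested against 18 h subcultures. Growth media: E. coli O157:H7 and S. aureus in tryptic soy broth at 37 °C; L. monocytogenes in tryptic soy broth at 30 °C; V. parahaemolyticus in tryptic soy broth + 3% NaCl at 37 °C; S. typhimurium in nutrient broth at 30 °C. Bioscreen C OD every 24 h for 72 h versus 10% Tween 80 control.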"}, "Salmonella typhimurium [2]": {"test_system": "Salmonella typhimurium", "experiment": "Antimicrobial activity against Salmonella enterica subsp. enterica serovar Typhimurium ATCC 14028 assessed as growth inhibition rate at 1.2 mg/l after 72 hr by spectrophotometry", "details": "ATCC 14028, 72 h, read-out: GI", "in_short": "as §1"}, "Staphylococcus aureus [3]": {"test_system": "Staphylococcus aureus", "experiment": "Antimicrobial activity against Staphylococcus aureus ATCC 25923 assessed as growth inhibition rate at 1.2 mg/l after 72 hr by spectrophotometry", "details": "ATCC 25923, 72 h, read-out: GI", "in_short": "as §1"}, "Bacillus cereus [4]": {"test_system": "Bacillus cereus", "experiment": "Antimicrobial activity against Bacillus cereus ATCC 11778 assessed as growth inhibition rate at 1.2 mg/l after 72 hr by spectrophotometry", "details": "ATCC 11778, 72 h, read-out: GI", "in_short": "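Pure volatile compounds (>95% purity; 2,4-heptadienal 90%) identified in the leaf extract were tested against B. cereus ATCC 11778 in nutrient broth at 30 °C. The inoculum was grown 24 h, then subcultured (0.1 mL into 9.9 mL) for 18 h. Optical density was read in a Bioscreen C every 24 h for 72 h against a 10% Tween 80 control.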"}, "Escherichia coli [5]": {"test_system": "Escherichia coli", "experiment": "Antimicrobial activity against Escherichia coli O157:H7 ATCC 43894 assessed as growth inhibition rate at 1.2 mg/l after 72 hr by spectrophotometry", "details": "O157:H7 ATCC 43894, 72 h, read-out: GI"}, "Listeria monocytogenes [6]": {"test_system": "Listeria monocytogenes", "experiment": "Antimicrobial activity against Listeria monocytogenes ATCC 19111 assessed as growth inhibition rate at 1.2 mg/l after 72 hr by spectrophotometry", "details": "ATCC 19111, 72 h, read-out: GI", "in_short": "as §1"}, "Bacillus cereus [7]": {"test_system": "Bacillus cereus", "experiment": "Antimicrobial activity against Bacillus cereus ATCC 11778 assessed as growth inhibition rate at 11.64 mg/l after 72 hr by spectrophotometry", "details": "ATCC 11778, 72 h, read-out: GI", "in_short": "(§2)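 Pure volatile compounds (purity >95%; one at 90%) were tested against B. cereus ATCC 11778. The strain was grown at 30 °C in nutrient broth for 24 h, then subcultured for 18 h. Optical density was read in a Bioscreen C every 24 h for 72 h, with 10% Tween 80 as the control.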"}, "Salmonella typhimurium [8]": {"test_system": "Salmonella typhimurium", "experiment": "Antimicrobial activity against Salmonella enterica subsp. enterica serovar Typhimurium ATCC 14028 assessed as growth inhibition rate at 11.64 mg/l after 72 hr by spectrophotometry", "details": "ATCC 14028, 72 h, read-out: GI", "in_short": "(§3)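 Salmonella Typhimurium ATCC 14028 grown in nutrient broth at 30 °C, precultured 24 h, then subcultured 1:100 for 18 h before testing. Single volatile compounds (>95% pure) were added. OD was read every 24 h over 72 h in a Bioscreen C, with 10% Tween 80 as the comparison control.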"}, "Vibrio parahaemolyticus [9]": {"test_system": "Vibrio parahaemolyticus", "experiment": "Antimicrobial activity against Vibrio parahaemolyticus ATCC 33844 assessed as growth inhibition rate at 11.64 mg/l after 72 hr by spectrophotometry", "details": "ATCC 33844, 72 h, read-out: GI"}, "Listeria monocytogenes [10]": {"test_system": "Listeria monocytogenes", "experiment": "Antimicrobial activity against Listeria monocytogenes ATCC 19111 assessed as growth inhibition rate at 11.64 mg/l after 72 hr by spectrophotometry", "details": "ATCC 19111, 72 h, read-out: GI", "in_short": "(§4)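 L. monocytogenes was grown at 30 °C in tryptic soy broth, subcultured for 18 h, and exposed to pure volatile compounds (>95% purity). Growth was followed by Bioscreen C optical density every 24 h for 72 h against a 10% Tween 80 control.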"}, "Staphylococcus aureus [11]": {"test_system": "Staphylococcus aureus", "experiment": "Antimicrobial activity against Staphylococcus aureus ATCC 25923 assessed as growth inhibition rate at 11.64 mg/l after 72 hr by spectrophotometry", "details": "ATCC 25923, 72 h, read-out: GI"}, "Escherichia coli [12]": {"test_system": "Escherichia coli", "experiment": "Antimicrobial activity against Escherichia coli O157:H7 ATCC 43894 assessed as growth inhibition rate at 11.64 mg/l after 72 hr by spectrophotometry", "details": "O157:H7 ATCC 43894, 72 h, read-out: GI"}, "Bacillus cereus [13]": {"test_system": "Bacillus cereus", "experiment": "Antimicrobial activity against Bacillus cereus ATCC 11778 assessed as growth inhibition rate at 143.24 mg/l after 72 hr by spectrophotometry", "details": "ATCC 11778, 72 h, read-out: GI", "in_short": "as §2"}, "Staphylococcus aureus [14]": {"test_system": "Staphylococcus aureus", "experiment": "Antimicrobial activity against Staphylococcus aureus ATCC 25923 assessed as growth inhibition rate at 143.24 mg/l after 72 hr by spectrophotometry", "details": "ATCC 25923, 72 h, read-out: GI"}, "Vibrio parahaemolyticus [15]": {"test_system": "Vibrio parahaemolyticus", "experiment": "Antimicrobial activity against Vibrio parahaemolyticus ATCC 33844 assessed as growth inhibition rate at 143.24 mg/l after 72 hr by spectrophotometry", "details": "ATCC 33844, 72 h, read-out: GI"}, "Escherichia coli [16]": {"test_system": "Escherichia coli", "experiment": "Antimicrobial activity against Escherichia coli O157:H7 ATCC 43894 assessed as growth inhibition rate at 143.24 mg/l after 72 hr by spectrophotometry", "details": "O157:H7 ATCC 43894, 72 h, read-out: GI"}, "Listeria monocytogenes [17]": {"test_system": "Listeria monocytogenes", "experiment": "Antimicrobial activity against Listeria monocytogenes ATCC 19111 assessed as growth inhibition rate at 143.24 mg/l after 72 hr by spectrophotometry", "details": "ATCC 19111, 72 h, read-out: GI", "in_short": "as §4"}, "Salmonella typhimurium [18]": {"test_system": "Salmonella typhimurium", "experiment": "Antimicrobial activity against Salmonella enterica subsp. enterica serovar Typhimurium ATCC 14028 assessed as growth inhibition rate at 143.24 mg/l after 72 hr by spectrophotometry", "details": "ATCC 14028, 72 h, read-out: GI", "in_short": "as §3"}}}
{"smiles": "CC=O", "values": [{"measurement": "inhibition of growth at 1.2 µg/mL", "setting": "Vibrio parahaemolyticus [1]", "value": 11.1, "unit": "%"}, {"measurement": "inhibition of growth at 1.2 µg/mL", "setting": "Salmonella typhimurium [2]", "value": 15.4, "unit": "%"}, {"measurement": "inhibition of growth at 1.2 µg/mL", "setting": "Staphylococcus aureus [3]", "value": 2.8, "unit": "%"}, {"measurement": "inhibition of growth at 1.2 µg/mL", "setting": "Bacillus cereus [4]", "value": 1.2, "unit": "%"}, {"measurement": "inhibition of growth at 1.2 µg/mL", "setting": "Escherichia coli [5]", "value": 5.3, "unit": "%"}, {"measurement": "inhibition of growth at 1.2 µg/mL", "setting": "Listeria monocytogenes [6]", "value": 10, "unit": "%"}]}
{"smiles": "CC1=C[C@@H]2C(=C(C)CC[C@H]2C(C)C)CC1", "values": [{"measurement": "inhibition of growth at 11.64 µg/mL", "setting": "Bacillus cereus [7]", "value": 20.3, "unit": "%"}, {"measurement": "inhibition of growth at 11.64 µg/mL", "setting": "Salmonella typhimurium [8]", "value": 4.3, "unit": "%"}, {"measurement": "inhibition of growth at 11.64 µg/mL", "setting": "Vibrio parahaemolyticus [9]", "value": 32.5, "unit": "%"}, {"measurement": "inhibition of growth at 11.64 µg/mL", "setting": "Listeria monocytogenes [10]", "value": 15.7, "unit": "%"}, {"measurement": "inhibition of growth at 11.64 µg/mL", "setting": "Staphylococcus aureus [11]", "value": 26.3, "unit": "%"}, {"measurement": "inhibition of growth at 11.64 µg/mL", "setting": "Escherichia coli [12]", "value": 9.5, "unit": "%"}]}
{"smiles": "C=C1CC[C@@H]2[C@H]([C@@H]3[C@H](C)CC[C@@H]13)C2(C)C", "note": "[(-)-AROMADENDRENE II]", "values": [{"measurement": "inhibition of growth at 143.24 µg/mL", "setting": "Bacillus cereus [13]", "value": 72.3, "unit": "%"}, {"measurement": "inhibition of growth at 143.24 µg/mL", "setting": "Staphylococcus aureus [14]", "value": 61.5, "unit": "%"}, {"measurement": "inhibition of growth at 143.24 µg/mL", "setting": "Vibrio parahaemolyticus [15]", "value": 45.6, "unit": "%"}, {"measurement": "inhibition of growth at 143.24 µg/mL", "setting": "Escherichia coli [16]", "value": 24.2, "unit": "%"}, {"measurement": "inhibition of growth at 143.24 µg/mL", "setting": "Listeria monocytogenes [17]", "value": 28, "unit": "%"}, {"measurement": "inhibition of growth at 143.24 µg/mL", "setting": "Salmonella typhimurium [18]", "value": 36.4, "unit": "%"}]}
